According to ChEMBL document CHEMBL1122766, “Synthesis and antitumor evaluation of some nitrosourea and nitrogen mustard amino acid derivatives” (J Med Chem, 1984):

How the values were obtained:
Mus musculus [1] = organism: Mus musculus; test: Dose range for antitumor activity against leukemia L1210 in mice.; type: functional
Method in brief: (§1)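 Adult F1 (DBA/2 × C57Bl/6) mice inoculated ip with 10^5 L1210 cells on day 0, 8–10 mice per dose. Compound in olive oil (2–150 mg/kg) given day 1, repeated days 5 and 9 only in mice without toxicity. Daily mortality with autopsy. T/C × 100 from median survival; active if >125 and significant by Wilcoxon W test. Acute LD50 determined graphically.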

Mus musculus [2] = organism: Mus musculus; test: Optimum dose for antitumor activity against leukemia L1210 in mice; type: functional; method in brief: as §1
[3] = Median lethal dose in L1210 (murine luekemia) inoculated mice.; type: toxicity, organism-based; settings: mouse, in vivo
Method in brief: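 Adult F1 (DBA/2 × C57Bl/6) mice inoculated ip with 10^5 L1210 cells on day 0; 8–10 mice per dose; compound in olive oil (2–150 mg/kg) on day 1, repeated days 5 and 9 only in mice without toxicity signs. Daily mortality, autopsy to separate leukemic from toxic deaths; acute LD50 determined graphically (98% confidence limits).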

[4] = Therapeutic index in L1210 (murine leukemia) inoculated mice.; settings: mouse; read-out: TI
Mus musculus [5] = organism: Mus musculus; test: The oncostatic index (T=median survival time in the treated group of mice, C=median survival time in the control group X 100) was calculated; type: functional
Method in brief: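 Mice (adult F1 DBA/2 × C57Bl/6) given 10^5 L1210 cells ip on day 0; 8–10 per dose group; olive-oil doses 2–150 mg/kg on day 1, repeated days 5 and 9 in non-toxic mice. T/C × 100 from median survival times, treated vs control. Active if >125 and significant by Wilcoxon W test; ∞ means >50% of group cured.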

Row | Structure (SMILES) | Dose (Mus musculus [1]) [mg/kg] | OD (Mus musculus [2]) [mg/kg] | LD50 [3] [mg/kg] | selectivity ratio [4] | T/C (Mus musculus [5]) [%]
1 | NC(=O)CC(NC(=O)N(CCCl)N=O)C(=O)NCCCl (stereo unspecified) | 30 | 20 | 35 | 1.75 | 
2 | CN(CC(=O)NCCCl)C(=O)N(CCCl)N=O | 280 | 200 | 400 | 2 | 
3 | CCC(C)C(NC(=O)N(CCCl)N=O)C(=O)NCCCl (stereo unspecified) | 75 | 50 | 130 | 2.6 | 
4 | CC(C)CC(NC(=O)N(CCCl)N=O)C(=O)NCCCl (stereo unspecified) | 50 | 35 | 64 | 1.8 | 
5 | O=NN(CCCl)C(=O)NC(Cc1c[nH]c2ccccc12)C(=O)NCCCl (stereo unspecified) | 35 | 27 | 65 | 2.4 | 
6 | O=NN(CCCl)C(=O)N1CCCC1C(=O)NCCCl (stereo unspecified) | 35 |  | 80 |  | 194
7 | O=NN(CCCl)C(=O)NCC(=O)NCCCl | 20 | 12 | 25 | 2 | 
8 | O=NN(CCCl)C(=O)NCCC(=O)NCCCl | 50 | 35 |  | 2.9 | 
9 | O=NN(CCCl)CCSSCCN(CCCl)N=O | 50 | 30 | 75 | 2.5 | 
10 | CC(O)C(NC(=O)N(CCCl)N=O)C(=O)NCCCl (stereo unspecified) | 20 | 15 | 25 | 1.6 | 
11 | O=NN(CCCl)C(=O)NCCCC(=O)NCCCl | 50 | 35 |  | 3.6 | 
12 | CC1(C)O[C@@H]2[C@H](O1)[C@@H](COC(=O)c1ccc([N+](=O)[O-])cc1)O[C@H]2NC(=O)N(CCCl)N=O | 30 | 20 | 90 | 4.5 | 
13 | CC(NC(=O)N(CCCl)N=O)C(=O)NCCCl (stereo unspecified) | 30 | 20 | 35 | 1.75 | 
14 | CSCCC(NC(=O)N(CCCl)N=O)C(=O)NCCCl (stereo unspecified) | 30 | 20 | 32 | 1.6 | 
15 | O=NN(CCCl)C(=O)NC(Cc1ccccc1)C(=O)NCCCl (stereo unspecified) | 60 | 50 | 80 | 1.6 | 
16 | O=NN(CCCl)C(=O)NC(Cc1ccc(O)cc1)C(=O)NCCCl (stereo unspecified) | 25 |  | 40 |  | 211
17 | O=NN(CCCl)C(=O)N[C@H]1C(O)O[C@H](CO)[C@@H](O)[C@@H]1O (stereo partly specified) [CHLOROZOTOCIN] | 25 | 15 | 35 | 2.5 | 
18 | O=NN(CCCl)C(=O)NC1CCCCC1 [LOMUSTINE] | 10 |  | 30 |  | 
